Assay results from ChEMBL document CHEMBL5137122, “The Natural Products Withaferin A and Withanone from the Medicinal Herb Withania somnifera Are Covalent Inhibitors of the SARS-CoV-2 Main Protease” (J Nat Prod, 2022).
Active and inactive are the calls of the source.

How the values were obtained:
[1] = molecular target: Replicase polyprotein 1ab (Severe acute respiratory syndrome coronavirus 2) (UniProt P0DTD1); test: Inhibition of SARS-COV2 main protease mediated cytotoxicity against human A549 cells transfected with pCMV3-2019-nCoV-3CLpro plasmid assessed as increase in cell number measured at 48 hrs in presence of buthionine sulfoximine by Nucblue dye based microscopic analysis
Summary of the method: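 Transfected A549 cells were pretreated with 500 µM buthionine sulfoximine. At 20 h post-transfection, compound or E64 (5 µM) was added with 1 mM BSO. After 48 h, cells were stained with NucBlue (Hoechst 33342), imaged and counted, with nontransfected cells handled identically.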

[2] = molecular target: Replicase polyprotein 1ab (Severe acute respiratory syndrome coronavirus 2) (UniProt P0DTD1); test: Inhibition of SARS-COV2 main protease mediated cytotoxicity against human HepG2 cells transfected with pCMV3-2019-nCoV-3CLpro plasmid assessed as increase in cell number at 5 uM measured at 48 hrs by Nucblue dye based microscopic analysis
Summary of the method: (§1)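 HepG2 or A549 cells (3×10^5) were lipofected 16 h after seeding with 3 µg pCMV3-2019-nCoV-3CLpro in serum-free DMEM for 8 h, then grown in complete medium for 12 h. Cells were trypsinised and 1×10^4 replated with hygromycin B (200 µg) plus compound or E64 (5 µM) for 48 h. NucBlue (Hoechst 33342) was added for 30 min at 37 °C, then imaging and hemocytometer counts against nontransfected cells.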

[3] = molecular target: Replicase polyprotein 1ab (Severe acute respiratory syndrome coronavirus 2) (UniProt P0DTD1); test: Inhibition of SARS-COV2 main protease mediated cytotoxicity against human A549 cells transfected with pCMV3-2019-nCoV-3CLpro plasmid assessed as increase in cell number at 5 uM measured at 48 hrs by Nucblue dye based microscopic analysis; summary of the method: as §1
[4] = molecular target: Replicase polyprotein 1ab (Severe acute respiratory syndrome coronavirus 2) (UniProt P0DTD1); test: Inhibition of SARS-COV2 main protease mediated cytotoxicity against human A549 cells transfected with pCMV3-2019-nCoV-3CLpro plasmid assessed as GSH level measured at 48 hrs in presence of buthionine sulfoximine by Nucblue dye based microscopic analysis; format: cell-based
[5] = molecular target: Replicase polyprotein 1ab (Severe acute respiratory syndrome coronavirus 2) (UniProt P0DTD1); test: Inhibition of recombinant SARS-COV2 main protease expressed in Escherichia coli Rosetta cells at 0.5 uM using DABCYL-KTSAVLQSGFRKME-EDANS as substrate pre-incubated for 60 mins followed by substarte addition and measured at 30 min by FRET-based assay relative to control
Summary of the method: (§2)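 Time-course variant of the FRET assay: fixed inhibitor concentration with preincubation times varied (5–120 min, 37 °C) in 50 mM Tris pH 7.4 with 2 µM EDTA. Conditions were 0.5 µM MPro with 5 µM inhibitor, or 0.25 µM MPro with 0.5 µM inhibitor.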

[6] = molecular target: Replicase polyprotein 1ab (Severe acute respiratory syndrome coronavirus 2) (UniProt P0DTD1); test: Inhibition of SARS-COV2 main protease mediated cytotoxicity against human HepG2 cells transfected with pCMV3-2019-nCoV-3CLpro plasmid assessed as increase in cell number and measured at 48 hrs by calcien AM staining based microscopic analysis
Summary of the method: (§3)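 3-D organoid-like culture: pCMV3-2019-nCoV-3CLpro-transfected or nontransfected HepG2 or A549 cells (3000 cells/µL) were mixed 1:1 with growth factor-reduced Matrigel, with drug-containing medium added at the same time. Viable cells were imaged after calcein AM staining. Organoids were then melted on ice, pelleted, trypsinised and counted by hemocytometer.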

[7] = molecular target: T1, Replicase polyprotein 1ab (Severe acute respiratory syndrome coronavirus 2, UniProt P0DTD1); test: Inhibition of recombinant SARS-COV2 main protease expressed in Escherichia coli Rosetta cells using DABCYL-KTSAVLQSGFRKME-EDANS as substrate pre-incubated for 60 mins followed by substarte addition by FRET-based assay
Summary of the method: (§4)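 FRET assay with purified E. coli-expressed MPro (0.5 µM) in 50 mM Tris pH 7.4 with 2 µM EDTA and no DTT. MPro was preincubated 60 min at 37 °C with a range of inhibitor concentrations, with 5 mM GSH added for line 12. IC50 came from initial rates.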

[8] = molecular target: Replicase polyprotein 1ab (Severe acute respiratory syndrome coronavirus 2) (UniProt P0DTD1); test: Inhibition of recombinant SARS-COV2 main protease expressed in Escherichia coli Rosetta cells at 5 uM using DABCYL-KTSAVLQSGFRKME-EDANS as substrate pre-incubated for 60 mins followed by substarte addition measured at 5 min by FRET-based assay relative to control; summary of the method: as §2
[9] = molecular target: Replicase polyprotein 1ab (Severe acute respiratory syndrome coronavirus 2) (UniProt P0DTD1); test: Binding affinity to recombinant SARS-COV2 main protease expressed in Escherichia coli Rosetta cells at 2 uM measured after 16 hrs by LC-MS analysis based equilibrium dialysis method
Summary of the method: (§5)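 Purified His-GST-tagged MPro expressed in E. coli Rosetta and released with HRV3C protease. MPro (30 µg) in 50 mM potassium phosphate pH 7.5 with 2 µM compound was dialysed against the same solution without protein (3.5 kDa cutoff) for 16 h at room temperature. Drug in the dialysate was quantified by LC-MS or LC-MS/MS against a no-protein control. The dialyser contents were then denatured and drug re-measured.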

[10] = molecular target: Replicase polyprotein 1ab (Severe acute respiratory syndrome coronavirus 2) (UniProt P0DTD1); test: Inhibition of SARS-COV2 main protease mediated cytotoxicity against human A549 cells transfected with pCMV3-2019-nCoV-3CLpro plasmid assessed as increase in cell number and measured at 48 hrs by calcien AM staining based microscopic analysis; summary of the method: as §3
[11] = molecular target: T1, Replicase polyprotein 1ab; test: Inhibition of recombinant SARS-COV2 main protease expressed in Escherichia coli Rosetta cells using DABCYL-KTSAVLQSGFRKME-EDANS as substrate pre-incubated for 60 mins followed by substarte addition measured at 30 min in presence of GSH by FRET-based assay; summary of the method: as §4
[12] = molecular target: Replicase polyprotein 1ab (Severe acute respiratory syndrome coronavirus 2) (UniProt P0DTD1); test: Binding affinity to recombinant SARS-COV2 main protease expressed in Escherichia coli Rosetta cells at 2 uM measured after 16 hrs by LC-MSMS analysis based equilibrium dialysis method; summary of the method: as §5

SMILES | inhibition [1] | inhibition [2] | inhibition [3] | inhibition [4] | inhibition [5] | inhibition [6] | IC50 [7] | inhibition [8] | Activity [9] | inhibition [10] | IC50 [11] | Activity [12]
CC(C)C[C@H](NC(=O)[C@H]1O[C@@H]1C(=O)O)C(=O)NCCCCN=C(N)N | Active | Active | Active |  |  |  |  |  |  |  |  | 
CC1=C(CO)C(=O)O[C@@H]([C@@H](C)[C@H]2CC[C@H]3[C@@H]4C[C@H]5O[C@]56[C@@H](O)C=CC(=O)[C@]6(C)[C@H]4CC[C@]23C)C1 [WITHAFERIN A] | Active | Active | Active | Active | 80% | Active | 540 nM | 100% | Active | Active | 630 nM | 
CC1=C(C)C(=O)O[C@@H]([C@@H](C)[C@@]2(O)CC[C@H]3[C@@H]4[C@@H]5O[C@@H]5[C@@]5(O)CC=CC(=O)[C@]5(C)[C@H]4CC[C@@]32C)C1 [WITHANONE] | Active | Active | Active | Active |  | Active | 1800 nM |  |  | Active |  | Active
